Assay results published in ChEMBL document CHEMBL1772954, “Antifungal, cytotoxic and SAR studies of a series of N-alkyl, N-aryl and N-alkylphenyl-1,4-pyrrolediones and related compounds” (Bioorg Med Chem, 2011).
In brackets after ≈: the same amount, converted by molar mass.

Columns and labels:
Format in all cases: functional
Candida tropicalis = experiment: Antifungal activity against Candida tropicalis C 131 2000
Method in brief: (§1)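 CLSI M27-A3 broth microdilution in RPMI-1640 buffered to pH 7.0 with MOPS. Inoculum 1-5 × 10^3 CFU/mL. Compound twofold dilutions from 250 to 0.24 µg/ml, final DMSO <1%. Incubated at 35 °C in a moist, dark chamber and read at 48 h. MIC is the lowest concentration giving total growth inhibition. For MFC, 5 µL from clear wells was plated in duplicate on SDA; MFC is the lowest concentration with no growth.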

Cryptococcus neoformans = experiment: Antifungal activity against Cryptococcus neoformans ATCC 32264; method in brief: as §1
Saccharomyces cerevisiae = experiment: Antifungal activity against Saccharomyces cerevisiae ATCC 9763; method in brief: as §1
Trichophyton rubrum = experiment: Antifungal activity against Trichophyton rubrum C 113 2000
Method in brief: (§2)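 Dermatophytes tested by CLSI M38-A2 microdilution in MOPS-buffered RPMI-1640 at pH 7.0. Inoculum 1-5 × 10^3 CFU/mL; compounds 250 to 0.24 µg/ml in twofold steps, final DMSO <1%. Incubated at 28 °C in a moist, dark chamber and read according to control growth. MIC is the lowest concentration with complete inhibition. MFC is the lowest concentration with no growth after duplicate subculture on SDA.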

Candida albicans = experiment: Antifungal activity against Candida albicans ATCC 10213; method in brief: as §1
Aspergillus flavus = experiment: Antifungal activity against Aspergillus flavus ATCC 9170
Method in brief: (§3)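 Broth microdilution per CLSI M38-A2 in RPMI-1640 with MOPS at pH 7.0. Inoculum 1-5 × 10^3 CFU/mL, with twofold compound dilutions spanning 250-0.24 µg/ml (final DMSO <1%). Plates incubated at 35 °C, moist and dark, and read when the control fungus had grown. MIC is total growth inhibition. MFC comes from subculturing clear wells in duplicate onto SDA.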

Aspergillus niger = experiment: Antifungal activity against Aspergillus niger ATCC 9029; method in brief: as §3
Aspergillus fumigatus = experiment: Antifungal activity against Aspergillus fumigatus ATCC 26934; method in brief: as §3
Nannizzia gypsea = experiment: Antifungal activity against Microsporum gypseum C 115 2000; method in brief: as §2
[1] = system: Trichophyton mentagrophytes; experiment: Antifungal activity against Trichophyton mentagrophytes ATCC 9972; method in brief: as §2

Structure (SMILES) | MFC (Candida tropicalis) [µg/mL] | MIC (Candida tropicalis) [µg/mL] | MFC (Cryptococcus neoformans) [µg/mL] | MIC (Cryptococcus neoformans) [µg/mL] | MFC (Saccharomyces cerevisiae) [µg/mL] | MIC (Saccharomyces cerevisiae) [µg/mL] | MFC (Trichophyton rubrum) [µg/mL] | MIC (Trichophyton rubrum) [µg/mL] | MFC (Candida albicans) [µg/mL] | MIC (Candida albicans) [µg/mL] | MFC (Aspergillus flavus) [µg/mL] | MIC (Aspergillus flavus) [µg/mL] | MFC (Aspergillus niger) [µg/mL] | MIC (Aspergillus niger) [µg/mL] | MFC (Aspergillus fumigatus) [µg/mL] | MIC (Aspergillus fumigatus) [µg/mL] | MFC (Nannizzia gypsea) [µg/mL] | MIC (Nannizzia gypsea) [µg/mL] | MFC [1] [µg/mL] | MIC [1] [µg/mL]
O=C1CCC(=O)N1c1ccccc1 | > 250 | > 250 | > 250 | > 250 | > 250 | > 250 | > 250 | > 250 | > 250 | > 250 | > 250 | > 250 | > 250 | > 250 | > 250 | > 250 | > 250 | > 250 | > 250 | > 250
CN(C/C=C/C#CC(C)(C)C)Cc1cccc2ccccc12 [TERBINAFINE] | – | – | – | – | – | – | 0.03 (≈ 0.103 µM) | 0.01 (≈ 0.0343 µM) | – | – | – | – | – | – | – | – | 0.06 (≈ 0.206 µM) | 0.03 (≈ 0.103 µM) | 0.06 (≈ 0.206 µM) | 0.03 (≈ 0.103 µM)
O=C1CCC(=O)N1CCc1ccccc1 | > 250 | > 250 | > 250 | > 250 | > 250 | > 250 | > 250 | > 250 | > 250 | > 250 | > 250 | > 250 | > 250 | > 250 | > 250 | > 250 | > 250 | > 250 | > 250 | > 250
O=C(O)/C=C\C(=O)NCCCCc1ccccc1 | > 250 | > 250 | > 250 | > 250 | > 250 | > 250 | > 250 | > 250 | > 250 | – | > 250 | > 250 | > 250 | > 250 | > 250 | > 250 | > 250 | > 250 | > 250 | > 250
O=C1C(c2ccccc2)=C(c2ccccc2)C(=O)N1Cc1ccccc1 | > 250 | > 250 | > 250 | > 250 | > 250 | > 250 | > 250 | > 250 | > 250 | > 250 | > 250 | > 250 | > 250 | > 250 | > 250 | > 250 | > 250 | > 250 | > 250 | > 250
O=C1C(Cl)=C(Cl)C(=O)N1c1ccccc1 | > 250 | > 250 | > 250 | > 250 | > 250 | > 250 | > 250 | > 250 | > 250 | > 250 | > 250 | > 250 | > 250 | > 250 | > 250 | > 250 | > 250 | > 250 | > 250 | > 250
CC1=C(C)C(=O)N(CCc2ccccc2)C1=O | > 250 | > 250 | > 250 | 250 (≈ 1090 µM) | > 250 | > 250 | 250 (≈ 1090 µM) | 62.5 (≈ 273 µM) | > 250 | > 250 | > 250 | > 250 | > 250 | > 250 | > 250 | > 250 | > 250 | 250 (≈ 1090 µM) | > 250 | 250 (≈ 1090 µM)
CC1=CC(O)N(Cc2ccccc2)C1=O (centres undefined) | > 250 | > 250 | > 250 | > 250 | > 250 | > 250 | > 250 | > 250 | > 250 | > 250 | > 250 | > 250 | > 250 | > 250 | > 250 | > 250 | > 250 | > 250 | > 250 | > 250
O=C1C(c2ccccc2)=C(c2ccccc2)C(=O)N1CCc1ccccc1 | > 250 | > 250 | > 250 | > 250 | > 250 | > 250 | > 250 | > 250 | > 250 | > 250 | > 250 | > 250 | > 250 | > 250 | > 250 | > 250 | > 250 | > 250 | > 250 | > 250
CC1=CC(=O)N(Cc2ccccc2)C1O (centres undefined) | > 250 | > 250 | > 250 | > 250 | > 250 | > 250 | > 250 | > 250 | > 250 | > 250 | > 250 | > 250 | > 250 | > 250 | > 250 | > 250 | > 250 | > 250 | > 250 | > 250
CC1=CC(=O)N(CCCCc2ccccc2)C1O (centres undefined) | > 250 | > 250 | > 250 | > 250 | > 250 | > 250 | > 250 | > 250 | > 250 | > 250 | > 250 | > 250 | > 250 | > 250 | > 250 | > 250 | > 250 | > 250 | > 250 | > 250
CC1=CC(O)N(CCCc2ccccc2)C1=O (centres undefined) | > 250 | > 250 | > 250 | > 250 | > 250 | > 250 | > 250 | > 250 | > 250 | > 250 | > 250 | > 250 | > 250 | > 250 | > 250 | > 250 | > 250 | > 250 | > 250 | > 250
CC1=CC(O)N(CCc2ccccc2)C1=O (centres undefined) | > 250 | > 250 | > 250 | > 250 | > 250 | > 250 | > 250 | > 250 | > 250 | > 250 | > 250 | > 250 | > 250 | > 250 | > 250 | > 250 | > 250 | > 250 | > 250 | > 250
O=C1C=CC(O)N1CCCCc1ccccc1 (centres undefined) | > 250 | > 250 | > 250 | 250 (≈ 1080 µM) | > 250 | > 250 | 250 (≈ 1080 µM) | 62.5 (≈ 270 µM) | > 250 | > 250 | > 250 | > 250 | > 250 | > 250 | > 250 | > 250 | 250 (≈ 1080 µM) | 125 (≈ 540 µM) | 125 (≈ 540 µM) | 62.5 (≈ 270 µM)
O=C1C(c2ccccc2)=C(c2ccccc2)C(=O)N1CCCCc1ccccc1 | > 250 | > 250 | > 250 | > 250 | > 250 | > 250 | > 250 | > 250 | > 250 | > 250 | > 250 | > 250 | > 250 | > 250 | > 250 | > 250 | > 250 | > 250 | > 250 | > 250
CC1=CC(=O)N(CCCc2ccccc2)C1O (centres undefined) | > 250 | > 250 | > 250 | 250 (≈ 1080 µM) | > 250 | > 250 | > 250 | 250 (≈ 1080 µM) | > 250 | > 250 | > 250 | > 250 | > 250 | > 250 | > 250 | > 250 | > 250 | 250 (≈ 1080 µM) | > 250 | 250 (≈ 1080 µM)
O=C(O)/C=C\C(=O)Nc1ccccc1 | > 250 | > 250 | > 250 | > 250 | > 250 | 125 (≈ 654 µM) | 250 (≈ 1310 µM) | 62.5 (≈ 327 µM) | > 250 | – | > 250 | > 250 | > 250 | > 250 | > 250 | > 250 | > 250 | 125 (≈ 654 µM) | > 250 | 250 (≈ 1310 µM)
